What was measured:
Format in all cases: functional
Plasmodium berghei [1] = assay: Antimalarial activity in Plasmodium berghei infected mice (Mus musculus) after 320 mg/kg subcutaneous dose
How it was run: (§1)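 […] in mice infected with a normal drug-sensitive P. berghei strain. Compound dissolved or suspended in sesame or peanut oil, given as a single subcutaneous dose 72 h postinfection.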

Plasmodium berghei [2] = assay: Antimalarial activity in Plasmodium berghei infected mice (Mus musculus) after 160 mg/kg subcutaneous dose; how it was run: as §1
Plasmodium berghei [3] = assay: (§2) Antimalarial activity in Plasmodium berghei infected mice (Mus musculus) after 80 mg/kg subcutaneous dose; how it was run: as §1
Plasmodium berghei [4] = assay: (§3) Antimalarial activity in Plasmodium berghei infected mice (Mus musculus) after 40 mg/kg subcutaneous dose; how it was run: as §1
Plasmodium berghei [5] = assay: Antimalarial activity in Plasmodium berghei infected mice (Mus musculus) after subcutaneous 640 mg/kg dose
How it was run: (§4)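 Normal drug-sensitive P. berghei strain in mice. Compound dissolved or suspended in sesame or peanut oil, given parenterally as a single subcutaneous dose 72 h postinfection.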

Plasmodium berghei [6] = assay: as §3; how it was run: as §4; remark: listed apart in the source
Plasmodium berghei [7] = assay: Antimalarial activity in Plasmodium berghei infected mice (Mus musculus) after subcutaneous 160 mg/kg dose; how it was run: as §4
Plasmodium berghei [8] = assay: Antimalarial activity Plasmodium berghei infected mice (Mus musculus) after 640 mg/kg subcutaneous dose; how it was run: as §1
Plasmodium berghei [9] = assay: as §2; how it was run: as §4; remark: listed apart in the source
Plasmodium berghei [10] = assay: Antimalarial activity in Plasmodium berghei infected mice (Mus musculus) after 20 mg/kg subcutaneous dose; how it was run: as §1
Plasmodium berghei [11] = assay: Antimalarial activity in Plasmodium berghei infected mice (Mus musculus) after subcutaneous 320 mg/kg dose; how it was run: as §4

| Compound | Delta mean survival time (Plasmodium berghei [1]) | Delta mean survival time (Plasmodium berghei [2]) | Delta mean survival time (Plasmodium berghei [3]) | Delta mean survival time (Plasmodium berghei [4]) | No. of cured mice (Plasmodium berghei [5]) | No. of cured mice (Plasmodium berghei [6]) | No. of cured mice (Plasmodium berghei [7]) | Delta mean survival time (Plasmodium berghei [8]) | No. of cured mice (Plasmodium berghei [9]) | Delta mean survival time (Plasmodium berghei [10]) | No. of cured mice (Plasmodium berghei [11]) | Delta mean survival time (Plasmodium berghei [3]; 80 mg/kg) | No. of cured mice (Plasmodium berghei [6]; 40 mg/kg) | Delta mean survival time (Plasmodium berghei [10]; 20 mg/kg) | Delta mean survival time (Plasmodium berghei [4]; 40 mg/kg) |
| --- | --- | --- | --- | --- | --- | --- | --- | --- | --- | --- | --- | --- | --- | --- | --- |
| CN(C)CCC/N=C1\CC(c2ccccc2)Cc2c1c(=O)c1cc(Cl)ccc1n2O (stereo unspecified) | 8.8 | 4.2 | 1.2 | 0.6 | 5 |  |  |  |  |  |  |  |  |  |  |
| CCN(CC)CCCCCCC/N=C1\CC(c2ccc(C(F)(F)F)cc2)Cc2nc3ccc(Cl)cc3c(O)c21 (stereo unspecified) |  | 23.1 |  | 9.6 | 3 | 4 | 3 | 0.1 |  |  |  |  |  |  |  |
| CC1C(=O)c2c(nc3ccc(Cl)cc3c2O)CC1c1ccc(Cl)c(Cl)c1 (stereo unspecified) |  |  |  | 10.8 | 5 | 3 | 5 |  | 5 | 8.2 | 5 |  |  |  |  |
| CN(C)CCC/N=C1\CC(c2cccc(Br)c2)Cc2c1c(=O)c1cc(Cl)ccc1n2O (stereo unspecified) | 10.2 | 9.4 | 5.3 | 1.6 | 5 |  |  |  |  |  | 2 |  |  |  |  |
| CCN(CC)CC/N=C1\CC(c2ccc(C(F)(F)F)cc2)Cc2nc3ccc(Cl)cc3c(O)c21 (stereo unspecified) |  |  |  | 17.6 | 5 | 3 | 5 |  |  |  |  |  |  |  |  |
| CCN1CCCC(/N=C2\CC(c3ccc(Cl)c(Cl)c3)Cc3c2c(=O)c2cc(Cl)ccc2n3O)C1 (stereo unspecified) | 8.8 | 8.3 | 7.2 |  | 5 |  | 2 |  |  |  | 4 |  |  |  |  |
| CN(C)CCC/N=C1\CC(c2ccc(C(F)(F)F)cc2)Cc2nc3ccc(Br)cc3c(O)c21 (stereo unspecified) |  |  |  | 9.3 | 2 | 1 | 5 | 25.7 | 5 | 6 | 5 |  |  |  |  |
| C=CCn1c2c(c(=O)c3cc(Cl)ccc31)C(=O)CC(c1ccc(C(F)(F)F)cc1)C2 (stereo unspecified) |  | 12.6 |  | 8.5 | 4 | 1 |  | 15 |  |  |  |  |  |  |  |
| CN(C)CCC/N=C1\CC(c2cccc3ccccc23)Cc2c1c(=O)c1cc(Cl)ccc1n2O (stereo unspecified) | 4.7 | 9.3 | 7.1 | 2.6 | 5 |  | 1 |  |  |  | 4 |  |  |  |  |
| O=c1c2c(n(O)c3ccc(Cl)cc13)CC(c1cccc(C(F)(F)F)c1)C/C2=N\Cc1ccc(Cl)c(Cl)c1 (stereo unspecified) | 11.5 | 8.4 | 4.4 |  | 5 |  |  |  |  |  | 2 |  |  |  |  |
| CCCC/N=C1\CC(c2ccc(C(F)(F)F)cc2)Cc2c1c(=O)c1cc(Cl)ccc1n2O (stereo unspecified) |  |  | 10.2 | 8.5 | 5 | 1 | 5 |  | 3 | 5.3 | 5 |  |  |  |  |
| C=CCNCC/N=C1\CC(c2cccc(C(F)(F)F)c2)Cc2c1c(=O)c1cc(Cl)ccc1n2O (stereo unspecified) |  |  | 9.4 | 5.9 | 5 | 2 | 5 |  | 1 | 3 | 5 |  |  |  |  |
| CN(C)c1ccc(C2CC(=O)c3c(n(O)c4ccc(Cl)cc4c3=O)C2)cc1 (stereo unspecified) | 6.8 | 6.6 | 5.8 | 1.6 | 5 |  | 1 |  |  |  | 3 |  |  |  |  |
| CCN(CC)CCC/N=C1\CC(c2ccc(Cl)c(Cl)c2)Cc2c1c(=O)c1cc(Cl)ccc1n2O (stereo unspecified) |  | 12.7 | 11.7 | 3.5 | 5 |  | 4 |  | 2 | 5.8 | 5 |  |  |  |  |
| CN(C)CCC/N=C1\CC(c2c(Cl)cccc2Cl)Cc2c1c(=O)c1cc(Cl)ccc1n2O (stereo unspecified) | 7.2 | 9.4 | 4.1 | 1.2 | 5 |  | 1 |  |  |  | 1 |  |  |  |  |
| CN(C)CCC/N=C1\CC(c2ccc(Cl)cc2Cl)Cc2nc3c(Cl)ccc(Cl)c3c(O)c21 (stereo unspecified) | 0 |  | 0 |  |  |  |  |  |  | 1.2 |  |  |  |  |  |

| Compound | Delta mean survival time (Plasmodium berghei [1]) | Delta mean survival time (Plasmodium berghei [2]) | Delta mean survival time (Plasmodium berghei [3]) | Delta mean survival time (Plasmodium berghei [4]) | No. of cured mice (Plasmodium berghei [5]) | No. of cured mice (Plasmodium berghei [6]) | No. of cured mice (Plasmodium berghei [7]) | Delta mean survival time (Plasmodium berghei [8]) | No. of cured mice (Plasmodium berghei [9]) | Delta mean survival time (Plasmodium berghei [10]) | No. of cured mice (Plasmodium berghei [11]) | Delta mean survival time (Plasmodium berghei [3]; 80 mg/kg) | No. of cured mice (Plasmodium berghei [6]; 40 mg/kg) | Delta mean survival time (Plasmodium berghei [10]; 20 mg/kg) | Delta mean survival time (Plasmodium berghei [4]; 40 mg/kg) |
| --- | --- | --- | --- | --- | --- | --- | --- | --- | --- | --- | --- | --- | --- | --- | --- |
| O=C1CC(c2ccc(F)cc2)Cc2c1c(=O)c1cc(Cl)ccc1n2O (stereo unspecified) |  | 8.8 | 9.8 | 19.4 | 5 | 2 | 4 |  | 4 | 5 | 5 |  |  |  |  |
| CC(C/N=C1\CC(c2cccc(C(F)(F)F)c2)Cc2c1c(=O)c1cc(Cl)ccc1n2O)N(C)C (stereo unspecified) |  | 8.6 | 9.2 | 11.9 | 5 | 1 | 2 |  |  | 4 | 5 |  |  |  |  |
| CC(C/N=C1\CC(c2ccc(C(F)(F)F)cc2)Cc2nc3ccc(Cl)cc3c(O)c21)N(C)C (stereo unspecified) |  |  |  |  | 5 | 5 | 5 |  |  |  |  |  |  |  |  |
| CN(C)CCC/N=C1\CC(c2ccc(N(C)C)cc2)Cc2c1c(=O)c1cc(Cl)ccc1n2O (stereo unspecified) | 7.4 | 6.8 | 0.9 |  | 5 |  |  |  |  |  | 3 |  |  |  |  |
| CN(C)CCC/N=C1\CC(c2ccc(Cl)c(Cl)c2)Cc2nc3ccc(Cl)cc3c(O)c21 (stereo unspecified) |  |  | 11.8 | 9.8 | 5 | 3 | 5 |  | 4 | 9.2 | 5 |  |  |  |  |
| CCN(CC)CCCC(C)/N=C1\CC(c2ccc(Cl)c(Cl)c2)Cc2c1c(=O)c1cc(Cl)ccc1n2O (stereo unspecified) |  |  | 9.6 | 6.1 | 5 | 1 | 5 |  | 1 |  | 5 |  |  |  |  |
| CCCCN(CCCC)CC/N=C1\CC(c2cccc(C(F)(F)F)c2)Cc2c1c(=O)c1cc(Cl)ccc1n2O (stereo unspecified) |  | 11.6 | 7 | 9.6 | 5 | 1 | 3 |  |  | 5.4 | 5 |  |  |  |  |
| CN(C)CCC/N=C1\CC(c2ccc(Cl)c(Cl)c2)Cc2c1c(=O)c1cc(Cl)ccc1n2O (stereo unspecified) |  |  | 17.2 | 12.7 | 5 | 3 | 5 |  | 3 | 7.1 | 5 |  |  |  |  |
| CC(C)C1CC(=O)c2c(n(O)c3ccc(Cl)cc3c2=O)C1 (stereo unspecified) | 8.3 | 3.5 | 1.7 | 0.3 | 5 |  |  |  |  | 0.1 |  |  |  |  |  |
| CN(C)CCC/N=C1\CC(c2ccc(Cl)c(C(F)(F)F)c2)Cc2nc3ccc(Cl)cc3c(O)c21 (stereo unspecified) |  |  |  | 8.7 | 5 | 4 | 5 |  | 5 | 7.5 | 5 |  |  |  |  |
| NCC/N=C1\CC(c2ccc(Cl)cc2Cl)Cc2nc3ccc(Cl)cc3c(O)c21 (stereo unspecified) |  |  |  |  | 5 | 5 | 5 |  |  |  |  |  |  |  |  |
| CCN(CC)C1CCC(/N=C2\CC(c3ccc(Cl)c(Cl)c3)Cc3c2c(=O)c2cc(Cl)ccc2n3O)CC1 (stereo unspecified) | 12.1 |  | 7.2 | 5.6 | 5 |  | 5 |  |  |  | 3 |  |  |  |  |
| CCCCNCCC/N=C1\CC(c2ccc(Cl)c(Cl)c2)Cc2c1c(=O)c1cc(Cl)ccc1n2O (stereo unspecified) |  | 10.6 | 9.1 | 9.4 | 5 |  | 4 |  | 1 | 4.4 | 5 |  |  |  |  |
| CN(C)CCC/N=C1/c2c([nH]c3ccc(Cl)cc3c2=O)CC(c2ccc(Cl)c(Cl)c2)C1c1ccccc1 (stereo unspecified) |  | 12.2 | 14.2 | 7.7 | 5 |  | 2 |  | 1 | 3.1 | 5 |  |  |  |  |
| CC1/C(=N\CCCN(C)C)c2c(nc3ccc(Cl)cc3c2O)CC1c1ccc(Cl)c(Cl)c1 (trans isomer) |  |  |  |  |  |  | 5 |  | 4 |  | 5 | 15 | 1 | 5.3 | 7.2 |
